Source: ChEMBL document CHEMBL1149110, “Identification of 2-[2-[2-(5-bromo-2- methoxyphenyl)-ethyl]-3-fluorophenyl]-4,5-dihydro-1H-imidazole (ML00253764), a small molecule melanocortin 4 receptor antagonist that effectively reduces tumor-induced weight loss in a mouse model” (J Med Chem, 2004)
pIC50, pKi: −log10 of the molar value.

What was measured:
Melanocortin receptor 4 = Melanocortin receptor 4 (Mus musculus, UniProt P56450); assay: Competition binding affinity at mice melanocortin 4 receptor using [125I][NDP]-R-MSH as radioligand in a membrane filtration assay; assay type: cell membranes
Procedure, shortened: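 Membrane filtration competition binding at MC4R with 125I-[NDP]-α-MSH as radioligand. Values are averages of at least three measurements, reported ± SD.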

Mus musculus = species on record: Mus musculus; assay: Functional antagonism measured by inhibition of cAMP production induced by [NDP]-R-MSH in a whole cell assay in mice
Procedure, shortened: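 Whole-cell functional assay measuring inhibition of cAMP production stimulated by [NDP]-α-MSH. Values are averages of at least three measurements, reported ± SD.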

Sequence of Melanocortin receptor 4 (P56450 whole entry): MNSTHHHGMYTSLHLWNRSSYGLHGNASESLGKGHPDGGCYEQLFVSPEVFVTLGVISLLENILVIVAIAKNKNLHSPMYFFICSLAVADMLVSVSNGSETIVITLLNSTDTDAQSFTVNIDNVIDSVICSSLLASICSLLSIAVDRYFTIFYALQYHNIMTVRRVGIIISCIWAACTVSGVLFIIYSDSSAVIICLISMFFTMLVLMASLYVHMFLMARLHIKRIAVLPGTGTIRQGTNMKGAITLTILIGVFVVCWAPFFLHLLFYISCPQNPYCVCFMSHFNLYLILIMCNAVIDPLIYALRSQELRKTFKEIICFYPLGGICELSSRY

Compound | pKi (Melanocortin receptor 4) | pIC50 (Mus musculus)
Clc1cc(CSc2ccccc2C2=NCCCN2)c(Cl)s1 | 5.66 | –
Fc1cccc(F)c1CSc1ccccc1C1=NCCCN1 | 4.80 | –
Fc1cccc(Cl)c1CSc1ccccc1C1=NCCCN1 | 5.57 | –

Now those with a higher pKi (Melanocortin receptor 4), led by results:

pKi (Melanocortin receptor 4) | pIC50 (Mus musculus) | Compound
6.66 | 6.55 | COc1ccc(Br)cc1CCc1ccccc1C1=NCCCN1
6.80 | – | COc1ccc(Br)cc1CCc1c(F)cccc1C1=NCCN1
7.17 | 6.57 | COc1ccc(Br)cc1CSc1ccccc1C1=NCCCN1
7.41 | 6.35 | COc1ccc(Br)cc1CCc1ccccc1C1=NCCN1
